Experimental data from ChEMBL document CHEMBL3864138, “First discovery of novel 3-hydroxy-quinazoline-2,4(1H,3H)-diones as specific anti-vaccinia and adenovirus agents via 'privileged scaffold' refining approach” (Bioorg Med Chem Lett, 2016).

Key:
[1] = Cytotoxicity against HEL cells assessed as alteration of cell morphology after 3 days by microscopic analysis; type: toxicity, cell-based; settings: human
Procedure, shortened: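 HEL cell cultures were checked by microscopy for compound cytotoxicity, reported as MCC. The highest concentration tested was […].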

[2] = test system: Vaccinia virus; test: Antiviral activity against Vaccinia virus infected in HEL cells assessed as inhibition of virus-induced cytopathicity; type: functional, cell-based; settings: Orthopoxvirus vaccinia
[3] = test system: Human adenovirus 2; test: Antiviral activity against Human adenovirus 2 infected in HEL cells assessed as inhibition of virus-induced cytopathicity; type: functional, cell-based; settings: Human mastadenovirus C
[4] = test system: Vaccinia virus; test: Potency index, ratio of cidofovir EC50 against Vaccinia virus infected in HEL cells to compound EC50 against Vaccinia virus infected in HEL cells; type: functional, Orthopoxvirus vaccinia
[5] = test system: Vaccinia virus; test: Potency index, ratio of brivudin EC50 against Vaccinia virus infected in HEL cells to compound EC50 against Vaccinia virus infected in HEL cells; type: functional, Orthopoxvirus vaccinia

Structure (SMILES) | MCC at 72 h [1] [µM] | EC50 [2] [µM] | EC50 [3] [µM] | Ratio EC50 [4] | Ratio EC50 [5]
Cn1c(=O)n(O)c(=O)c2cc(-c3cn(Cc4ccc([N+](=O)[O-])cc4)nn3)ccc21 | > 100 | 2.4 | > 100 |  | 
Cn1c(=O)n(O)c(=O)c2cc(-c3cn(Cc4ccc(C#N)cc4)nn3)ccc21 | > 100 | > 100 | > 100 |  | 
CCn1c(=O)n(O)c(=O)c2cc(-c3cn(Cc4c(F)cccc4F)nn3)ccc21 | > 100 | > 100 | 8 |  | 
CCn1c(=O)n(O)c(=O)c2cc(-c3cn(Cc4ccccc4)nn3)ccc21 | > 100 | > 100 | 12 |  | 
Cn1c(=O)n(O)c(=O)c2cc(-c3cn(Cc4cccc(F)c4)nn3)ccc21 | > 100 | > 100 | > 100 |  | 
CCn1c(=O)n(O)c(=O)c2cc(-c3cn(Cc4ccc([N+](=O)[O-])cc4)nn3)ccc21 | > 100 | 1.7 | > 100 | 15 | 8 - 15
CCn1c(=O)n(O)c(=O)c2cc(-c3cn(Cc4ccc(C#N)cc4)nn3)ccc21 | > 100 | 15 | > 100 |  | 
Cn1c(=O)n(O)c(=O)c2cc(-c3cn(Cc4ccccc4F)nn3)ccc21 | > 100 | > 100 | > 100 |  | 
CCn1c(=O)n(O)c(=O)c2cc(-c3cn(Cc4ccc(F)cc4F)nn3)ccc21 | 20 | > 100 | > 100 |  | 
Nc1ccn(C[C@@H](CO)OCP(=O)(O)O)c(=O)n1 [CIDOFOVIR] | > 250 | 25 | 10 |  | 
CCn1c(=O)n(O)c(=O)c2cc(-c3cn(Cc4cc(F)ccc4F)nn3)ccc21 | 20 | > 100 | > 100 |  | 
CCn1c(=O)n(O)c(=O)c2cc(-c3cn(Cc4ccccc4F)nn3)ccc21 | > 100 | > 100 | 6.5 |  | 
Cn1c(=O)n(O)c(=O)c2cc(-c3cn(Cc4c(F)cccc4F)nn3)ccc21 | 100 | > 100 | > 100 |  | 
Cn1c(=O)n(O)c(=O)c2cc(-c3cn(Cc4cc(F)ccc4F)nn3)ccc21 | > 100 | > 100 | > 100 |  | 
Nc1ccn([C@H]2CC[C@@H](CO)O2)c(=O)n1 [ZALCITABINE] | > 250 |  | 7.2 |  | 
Cc1cn([C@H]2C[C@H](F)[C@@H](CO)O2)c(=O)[nH]c1=O [ALOVUDINE] | > 250 |  | 10 |  | 
Cn1c(=O)n(O)c(=O)c2cc(-c3cn(Cc4ccccc4)nn3)ccc21 | > 100 | > 100 | > 100 |  | 
Cn1c(=O)n(O)c(=O)c2cc(-c3cn(Cc4c(Cl)cccc4Cl)nn3)ccc21 | > 100 | > 100 | > 100 |  | 
O=c1[nH]c(=O)n([C@H]2C[C@H](O)[C@@H](CO)O2)cc1/C=C/Br [BRIVUDINE] | > 250 | 15 |  |  | 
Cn1c(=O)n(O)c(=O)c2cc(-c3cn(Cc4ccc(F)cc4)nn3)ccc21 | > 100 | > 100 | > 100 |  | 
Cn1c(=O)n(O)c(=O)c2cc(-c3cn(Cc4ccc(F)c(F)c4)nn3)ccc21 | 100 | 5 | > 100 |  | 
CCn1c(=O)n(O)c(=O)c2cc(-c3cn(Cc4ccc(OC)cc4)nn3)ccc21 | > 100 | > 100 | 6.2 |  | 
Cn1c(=O)n(O)c(=O)c2cc(-c3cn(Cc4ccc(F)cc4F)nn3)ccc21 | 100 | > 100 | > 100 |  | 
CCn1c(=O)n(O)c(=O)c2cc(-c3cn(Cc4cccc(F)c4)nn3)ccc21 | > 100 | > 100 | 13 |  | 
CCn1c(=O)n(O)c(=O)c2cc(-c3cn(Cc4ccccc4C)nn3)ccc21 | 20 | > 100 | > 100 |  | 
Cc1ccccc1Cn1cc(-c2ccc3c(c2)c(=O)n(O)c(=O)n3C)nn1 | 100 | > 100 | > 100 |  | 
CCn1c(=O)n(O)c(=O)c2cc(-c3cn(Cc4ccc(F)cc4)nn3)ccc21 | 100 | > 100 | > 100 |  | 
COc1ccc(Cn2cc(-c3ccc4c(c3)c(=O)n(O)c(=O)n4C)nn2)cc1 | > 100 | > 100 | 12 |  | 
CCn1c(=O)n(O)c(=O)c2cc(-c3cn(Cc4c(Cl)cccc4Cl)nn3)ccc21 | > 100 | > 100 | > 100 |  | 
CCn1c(=O)n(O)c(=O)c2cc(-c3cn(Cc4ccc(F)c(F)c4)nn3)ccc21 | 20 | 1.9 | > 100 |  | 
